Laboratory results from ChEMBL document CHEMBL1123950, “N-(Retinoyl)amino acids. Synthesis and chemopreventive activity in vitro” (1988).

Legend:
Cricetinae gen. sp. [1] = experiment: Reversal of keratinization in vitamin A deficient hamster trachea culture; type: functional, Cricetulus griseus; settings: read-out: ED50 (the source's name)
In short: (§1)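 Tracheas from 29-31-day-old hamsters kept on a vitamin A free diet, cultured in serum-free CMRL 1066 (insulin 1.0 μg/mL, hydrocortisone hemisuccinate 0.1 μg/mL, glutamine 2 mM, Garamycin 50 μg/mL), 50% O2/45% N2/5% CO2, rocked at 36 °C. Retinoid-free for 3 days, then retinoid in DMSO (0.1% final) for 7 days. Fixed in formalin; squamous metaplasia graded mild 2-10%, marked 10-40%, severe >40%.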

L1210 [2] = experiment: Inhibition of proliferation of L1210 cells in culture at a conc 20 ug/mL; type: functional, Mus musculus; set-up: scale not given: the % may be the effect or the level left
In short: (§2)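 L1210 suspension of about 10⁵ cells treated with retinoid at 1-40 μg/mL, 37 °C for 48 h; cells counted at 0 and 48 h, three cultures averaged per concentration. % of control = 100 × (treated 48 h − 0 h count)/(control 48 h − 0 h count).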

HEp-2 [3] = experiment: Viability of human epidermoid carcinoma cells (H.Ep-2) at a conc 10 ug/mL; type: functional
In short: (§3)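 Human epidermoid carcinoma H.Ep.-2 cells, clone-colony viability assay with retinoid at 1-40 μg/mL; incubated 37 °C for 12 days, stained, colonies counted. % of control = 100 × treated colonies/control colonies.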

L1210 [4] = experiment: Inhibition of proliferation of L1210 cells in culture at a conc 10 ug/mL; type: functional, Mus musculus; set-up: scale not given: the % may be the effect or the level left; in short: as §2
HEp-2 [5] = experiment: Viability of human epidermoid carcinoma cells (H.Ep-2) at a conc 40 ug/mL; type: functional; in short: as §3
HEp-2 [6] = experiment: Viability of human epidermoid carcinoma cells (H.Ep-2) at a conc 1 ug/mL; type: functional; in short: as §3
L1210 [7] = experiment: Inhibition of proliferation of L1210 cells in culture at a conc 40 ug/mL; type: functional, Mus musculus; set-up: scale not given: the % may be the effect or the level left; in short: as §2
HEp-2 [8] = experiment: Viability of human epidermoid carcinoma cells (H.Ep-2) at a conc 20 ug/mL; type: functional; in short: as §3
L1210 [9] = experiment: Inhibition of proliferation of L1210 cells in culture at a conc 1 ug/mL; type: functional, Mus musculus; set-up: scale not given: the % may be the effect or the level left; in short: as §2
Cricetinae gen. sp. [10] = experiment: Cultures with severe degree of squamous metaplasia at a concentration of 10e-11; type: functional, Cricetulus griseus; in short: as §1
Cricetinae gen. sp. [11] = experiment: Cultures with minimal degree of squamous metaplasia at a concentration of 10e-8 M; type: functional, Cricetulus griseus
In short: (§4)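 Tracheas from 29-31-day-old hamsters fed a vitamin A free diet; cultured in serum-free CMRL 1066 (insulin 1.0 μg/mL, hydrocortisone hemisuccinate 0.1 μg/mL, glutamine 2 mM, Garamycin 50 μg/mL), 50% O2/45% N2/5% CO2, rocked, 36 °C. Retinoid-free 3 days, then retinoid in DMSO (final 0.1%) for 7 days; medium and gas changed three times. Formalin-fixed day 10; squamous metaplasia graded: mild 2-10%, marked 10-40%, severe >40%.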

Cricetinae gen. sp. [12] = experiment: Cultures with marked degree of squamous metaplasia at a concentration of 10e-8 M; type: functional, Cricetulus griseus; in short: as §4
Cricetinae gen. sp. [13] = experiment: Cultures with mild degree of squamous metaplasia at a concentration of 10e-8 M; type: functional, Cricetulus griseus; in short: as §4
Cricetinae gen. sp. [14] = experiment: Cultures with no evidence of squamous metaplasia at a concentration of 10e-11; type: functional, Cricetulus griseus; in short: as §4
Cricetinae gen. sp. [15] = experiment: Cultures with minimal degree of squamous metaplasia at a concentration of 10e-10; type: functional, Cricetulus griseus; in short: as §4
Cricetinae gen. sp. [16] = experiment: Cultures with marked degree of squamous metaplasia at a concentration of 10e-9; type: functional, Cricetulus griseus; in short: as §4
HEp-2 [17] = experiment: Viability of human epidermoid carcinoma cells (H.Ep-2) at a concentration 1 ug/mL; type: functional; in short: as §3
Cricetinae gen. sp. [18] = experiment: Cultures with mild degree of squamous metaplasia at a concentration of 10e-11; type: functional, Cricetulus griseus; in short: as §4
Cricetinae gen. sp. [19] = experiment: Cultures with no evidence of squamous metaplasia at a concentration of 10e-10; type: functional, Cricetulus griseus; in short: as §4
Cricetinae gen. sp. [20] = experiment: Cultures with no evidence of squamous metaplasia at a concentration of 10e-9; type: functional, Cricetulus griseus; in short: as §4
Cricetinae gen. sp. [21] = experiment: Cultures with minimal degree of squamous metaplasia at a concentration of 10e-9; type: functional, Cricetulus griseus; in short: as §4
Cricetinae gen. sp. [22] = experiment: Cultures with marked degree of squamous metaplasia at a concentration of 10e-11; type: functional, Cricetulus griseus; in short: as §4
Cricetinae gen. sp. [23] = experiment: Cultures with severe degree of squamous metaplasia at a concentration of 10e-10; type: functional, Cricetulus griseus; in short: as §4
Cricetinae gen. sp. [24] = experiment: Cultures with mild degree of squamous metaplasia at a concentration of 10e-9; type: functional, Cricetulus griseus; in short: as §4
HEp-2 [25] = experiment: Viability of human epidermoid carcinoma cells (H.Ep-2) at a concentration 20 ug/mL; type: functional; in short: as §3
Cricetinae gen. sp. [26] = experiment: Cultures with mild degree of squamous metaplasia at a concentration of 10e-10; type: functional, Cricetulus griseus; in short: as §4
L1210 [27] = experiment: Inhibition of proliferation of L1210 cells in culture at a concentration 1 ug/mL; type: functional, Mus musculus; set-up: scale not given: the % may be the effect or the level left; in short: as §2
Cricetinae gen. sp. [28] = experiment: Cultures with severe degree of squamous metaplasia at a concentration of 10e-8 M; type: functional, Cricetulus griseus; in short: as §1
Cricetinae gen. sp. [29] = experiment: Cultures with severe degree of squamous metaplasia at a concentration of 10e-9; type: functional, Cricetulus griseus; in short: as §1
HEp-2 [30] = experiment: Viability of human epidermoid carcinoma cells (H.Ep-2) at a concentration 40 ug/mL; type: functional; in short: as §3
L1210 [31] = experiment: Inhibition of proliferation of L1210 cells in culture at a concentration 10 ug/mL; type: functional, Mus musculus; set-up: scale not given: the % may be the effect or the level left; in short: as §2
Cricetinae gen. sp. [32] = experiment: Cultures with marked degree of squamous metaplasia at a concentration of 10e-10; type: functional, Cricetulus griseus; in short: as §4
Cricetinae gen. sp. [33] = experiment: Cultures with minimal degree of squamous metaplasia at a concentration of 10e-11; type: functional, Cricetulus griseus; in short: as §4
L1210 [34] = experiment: Inhibition of proliferation of L1210 cells in culture at a concentration 20 ug/mL; type: functional, Mus musculus; set-up: scale not given: the % may be the effect or the level left; in short: as §2
Cricetinae gen. sp. [35] = experiment: Cultures with no evidence of squamous metaplasia at a concentration of 10e-8 M; type: functional, Cricetulus griseus; in short: as §4
Cricetinae gen. sp. [36] = experiment: Reversal of keratinization in vitamin A deficient hamster trachea culture at a concentration of 10e-8 M; type: functional, Cricetulus griseus; settings: read-out: ED50 (the source's name); in short: as §1
HEp-2 [37] = experiment: Viability of human epidermoid carcinoma cells (H.Ep-2) at a concentration 10 ug/mL; type: functional; in short: as §3
Cricetinae gen. sp. [38] = experiment: Cultures with mild degree of squamous metaplasia at a conc of 10e-9 M; type: functional, Cricetulus griseus; in short: as §4
Cricetinae gen. sp. [39] = experiment: Cultures with severe degree of squamous metaplasia at a conc of 10e-8 M; type: functional, Cricetulus griseus; in short: as §4
Cricetinae gen. sp. [40] = experiment: Cultures with minimal degree of squamous metaplasia at a conc of 10e-9 M; type: functional, Cricetulus griseus; in short: as §4
Cricetinae gen. sp. [41] = experiment: Cultures with mild degree of squamous metaplasia at a conc of 10e-10 M; type: functional, Cricetulus griseus; in short: as §4
Cricetinae gen. sp. [42] = experiment: Cultures with no evidence of squamous metaplasia at a conc of 10e-10 M; type: functional, Cricetulus griseus; in short: as §4
Cricetinae gen. sp. [43] = experiment: Cultures with no evidence of squamous metaplasia at a conc of 10e-8 M; type: functional, Cricetulus griseus; in short: as §4
Cricetinae gen. sp. [44] = experiment: Cultures with severe degree of squamous metaplasia at a conc of 10e-9 M; type: functional, Cricetulus griseus; in short: as §4
Cricetinae gen. sp. [45] = experiment: Cultures with severe degree of squamous metaplasia at a conc of 10e-10 M; type: functional, Cricetulus griseus; in short: as §4
Cricetinae gen. sp. [46] = experiment: Reversal of keratinization in vitamin A deficient hamster trachea culture at a conc of 10e-8 M; type: functional, Cricetulus griseus; settings: read-out: ED50 (the source's name); in short: as §1
Cricetinae gen. sp. [47] = experiment: Cultures with mild degree of squamous metaplasia at a conc of 10e-8 M; type: functional, Cricetulus griseus; in short: as §4
Cricetinae gen. sp. [48] = experiment: Cultures with minimal degree of squamous metaplasia at a conc of 10e-10 M; type: functional, Cricetulus griseus; in short: as §4
Cricetinae gen. sp. [49] = experiment: Cultures with no evidence of squamous metaplasia at a conc of 10e-9 M; type: functional, Cricetulus griseus; in short: as §4
Cricetinae gen. sp. [50] = experiment: Cultures with marked degree of squamous metaplasia at a conc of 10e-9 M; type: functional, Cricetulus griseus; in short: as §4
Cricetinae gen. sp. [51] = experiment: Cultures with marked degree of squamous metaplasia at a conc of 10e-10 M; type: functional, Cricetulus griseus; in short: as §4
Cricetinae gen. sp. [52] = experiment: Cultures with marked degree of squamous metaplasia at a conc of 10e-8 M; type: functional, Cricetulus griseus; in short: as §4
Cricetinae gen. sp. [53] = experiment: Cultures with minimal degree of squamous metaplasia at a conc of 10e-8 M; type: functional, Cricetulus griseus; in short: as §4

For `CC1=C(/C=C/C(C)=C/C=C/C(C)=C/C(=O)Nc2ccc(O)cc2)C(C)(C)CCC1` [FENRETINIDE], the EC50 (Cricetinae gen. sp. [1]) was 0.3 nM.
With `CC1=C(/C=C/C(C)=C/C=C/C(C)=C\C(=O)NCCO)C(C)(C)CCC1` the Control (L1210 [2]) was 56%, the Control (HEp-2 [3]) was 38% and the Control (L1210 [4]) was 57%. For the same compound, the Control (HEp-2 [5]) was 27%, the Control (HEp-2 [6]) was 61% and the Control (L1210 [7]) was 0.5%. For the same compound, the Control (HEp-2 [8]) was 21%, the Control (L1210 [9]) was 76% and the EC50 (Cricetinae gen. sp. [1]) was 0.3 nM.
`CC1=C(/C=C/C(C)=C/C=C/C(C)=C/C(=O)NC(CC(C)C)C(=O)O)C(C)(C)CCC1` (centres undefined) was tested, and the Culture (Cricetinae gen. sp. [10]) was 14%, the Culture (Cricetinae gen. sp. [11]) was 0% and the Culture (Cricetinae gen. sp. [12]) was 0%. The Culture (Cricetinae gen. sp. [13]) was 4%, the Culture (Cricetinae gen. sp. [14]) was 14% and the Culture (Cricetinae gen. sp. [15]) was 0%. The Culture (Cricetinae gen. sp. [16]) was 9%, the Control (HEp-2 [17]) was 73% and the Culture (Cricetinae gen. sp. [18]) was 14%. The Culture (Cricetinae gen. sp. [19]) was 48%, the Culture (Cricetinae gen. sp. [20]) was 87% and the Culture (Cricetinae gen. sp. [21]) was 0%. The Culture (Cricetinae gen. sp. [22]) was 58%, the Culture (Cricetinae gen. sp. [23]) was 4% and the Culture (Cricetinae gen. sp. [24]) was 4%. It also gave a Control (HEp-2 [25]) of 14%, a Culture (Cricetinae gen. sp. [26]) of 16% and a Control (L1210 [27]) of 95%. For the same compound, the Culture (Cricetinae gen. sp. [28]) was 0%, the Culture (Cricetinae gen. sp. [29]) was 0% and the Control (HEp-2 [30]) was 25%. It also gave a Control (L1210 [31]) of 62%, a Culture (Cricetinae gen. sp. [32]) of 32% and a Culture (Cricetinae gen. sp. [33]) of 0%. It also gave a Control (L1210 [34]) of 20%, a Culture (Cricetinae gen. sp. [35]) of 96% and an EC50 (Cricetinae gen. sp. [36]) of 0.1 nM. For the same compound, the Control (HEp-2 [37]) was 29%.
`CC1=C(/C=C/C(C)=C/C=C/C(C)=C/C(=O)NC(Cc2ccc(O)cc2)C(=O)O)C(C)(C)CCC1` (centres undefined) gave a Culture (Cricetinae gen. sp. [38]) of 12%, a Culture (Cricetinae gen. sp. [39]) of 0% and a Culture (Cricetinae gen. sp. [40]) of 0%. The Culture (Cricetinae gen. sp. [41]) was 14%, the Culture (Cricetinae gen. sp. [42]) was 14% and the Culture (Cricetinae gen. sp. [43]) was 75%. It also gave a Culture (Cricetinae gen. sp. [44]) of 0%, a Culture (Cricetinae gen. sp. [45]) of 14% and an EC50 (Cricetinae gen. sp. [46]) of 3 nM. For the same compound, the Culture (Cricetinae gen. sp. [47]) was 0%, the Culture (Cricetinae gen. sp. [48]) was 0% and the Culture (Cricetinae gen. sp. [49]) was 38%. It also gave a Culture (Cricetinae gen. sp. [50]) of 50%, a Culture (Cricetinae gen. sp. [51]) of 58% and a Culture (Cricetinae gen. sp. [52]) of 25%. For the same compound, the Culture (Cricetinae gen. sp. [53]) was 0%.
